Legend:
HCT-116 [1] = assay: Induction of cell cycle arrest in human HCT-116 cells assessed as G1 phase at 0.375 uM incubated for 24 hrs by PI staining based flow cytometry analysis (reference value: 55 +/- 9.8 %); format: functional
NCI-H460 [2] = assay: Induction of cell cycle arrest in human NCI-H460 cells assessed as S phase at 0.75 uM incubated for 12 hrs by PI staining based flow cytometry analysis (reference value: 11.2 +/- 4.3 %); format: functional
NCI-H460 [3] = assay: Induction of cell cycle arrest in human NCI-H460 cells assessed as G1 phase at 0.75 uM incubated for 24 hrs by PI staining based flow cytometry analysis (reference value: 56.8 +/- 7.6 %); format: functional
CCRF-CEM = assay: Cytotoxicity against human CCRF-CEM cells assessed as reduction in cell viability incubated for 72 hrs by XTT assay; format: functional, cell-based
NCI-H460 [4] = assay: Induction of cell cycle arrest in human NCI-H460 cells assessed as G2/M phase at 3 uM incubated for 24 hrs by PI staining based flow cytometry analysis (reference value: 21 +/- 6.7 %); format: functional
NCI-H460 [5] = assay: Induction of apoptosis in human NCI-H460 cells assessed as late apoptotic cells at 1.5 uM incubated for 48 hrs by annexin V-FITC and PI staining based flow cytometry analysis (reference value: 7.3 %); format: functional
NCI-H460 [6] = assay: Induction of cell cycle arrest in human NCI-H460 cells assessed as G0 phase at 1.5 uM incubated for 36 hrs by PI staining based flow cytometry analysis (reference value: 2.8 +/- 0.7 %); format: functional
NCI-H460 [7] = assay: Induction of apoptosis in human NCI-H460 cells assessed as early apoptotic cells at 3 uM incubated for 48 hrs by annexin V-FITC and PI staining based flow cytometry analysis (reference value: 2 %); format: functional
NCI-H460 [8] = assay: Induction of cell cycle arrest in human NCI-H460 cells assessed as G2/M phase at 1.5 uM measured at 0 hrs by PI staining based flow cytometry analysis (reference value: 25.2 +/- 4 %); format: functional
NCI-H1650 = assay: Cytotoxicity against human NCI-H1650 cells assessed as reduction in cell viability incubated for 72 hrs by XTT assay; format: functional, cell-based; settings: NCI-H1650, 72 h
HCT-116 [9] = assay: Induction of cell cycle arrest in human HCT-116 cells assessed as G1 phase at 1.5 uM measured at 0 hrs by PI staining based flow cytometry analysis (reference value: 52 +/- 5.1 %); format: functional
NCI-H460 [10] = assay: Induction of cell cycle arrest in human NCI-H460 cells assessed as S phase at 1.5 uM incubated for 36 hrs by PI staining based flow cytometry analysis (reference value: 7.6 +/- 3.9 %); format: functional
HCT-116 [11] = assay: Antitumor activity against human HCT-116 cells xenografted in nude mouse assessed as reduction in tumor size at 30 mg/kg, iv administered for 5 days and repeated cycle for 2 days interval and measured on day 24; format: functional; settings: HCT-116, iv, 576 h, time 24 day, read-out: TGI
NCI-H460 [12] = assay: Induction of cell cycle arrest in human NCI-H460 cells assessed as G0 phase at 3 uM incubated for 12 hrs by PI staining based flow cytometry analysis (reference value: 2.9 +/- 2.4 %); format: functional
NCI-H460 [13] = assay: Induction of apoptosis in human NCI-H460 cells assessed as viable cells at 1.5 uM incubated for 48 hrs by annexin V-FITC and PI staining based flow cytometry analysis (reference value: 90.1 %); format: functional; settings: read-out: Activity
NCI-H460 [14] = assay: Induction of cell cycle arrest in human NCI-H460 cells assessed as G1 phase at 0.75 uM incubated for 12 hrs by PI staining based flow cytometry analysis (reference value: 66 +/- 10 %); format: functional
NCI-H460 [15] = assay: Antitumor activity against human NCI-H460 cells xenografted in nude mouse assessed as reduction in tumor size at 30 mg/kg, iv administered for 5 days and repeated cycle for 2 days interval and measured on day 24; format: functional; settings: 576 h, time 24 day, read-out: TGI
HCT-116 [16] = assay: Induction of cell cycle arrest in human HCT-116 cells assessed as G1 phase at 0.375 uM incubated for 36 hrs by PI staining based flow cytometry analysis (reference value: 57.4 +/- 1.3 %); format: functional
NCI-H460 [17] = assay: Induction of cell cycle arrest in human NCI-H460 cells assessed as G2/M phase at 1.5 uM incubated for 24 hrs by PI staining based flow cytometry analysis (reference value: 21 +/- 6.7 %); format: functional
[18] = Toxicity in nude mouse xenografted with human HCT-116 cells assessed as reduction in body weight at 30 mg/kg, iv administered for 5 days and repeated cycle for 2 days interval and measured on day 24; format: organism-based; settings: in vivo, 576 h, time 24 day
How it was run: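 Nude mice carried human HCT116 colorectal xenografts. Dosing was i.v. at 30 mg/kg once daily for five days (QD×5), and this cycle was given twice with a 2-day gap. Body weight was tracked against vehicle-treated mice, with tumour assessment at day 24.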

NCI-H460 [19] = assay: Induction of apoptosis in human NCI-H460 cells assessed as necrotic cells at 6 uM incubated for 48 hrs by annexin V-FITC and PI staining based flow cytometry analysis (reference value: 0.7 %); format: functional
NCI-H460 [20] = assay: Induction of cell cycle arrest in human NCI-H460 cells assessed as G2/M phase at 0.75 uM measured at 0 hrs by PI staining based flow cytometry analysis (reference value: 25.2 +/- 4 %); format: functional
NCI-H460 [21] = assay: Induction of cell cycle arrest in human NCI-H460 cells assessed as S phase at 1.5 uM incubated for 12 hrs by PI staining based flow cytometry analysis (reference value: 11.2 +/- 4.3 %); format: functional
NCI-H460 [22] = assay: Induction of cell cycle arrest in human NCI-H460 cells assessed as G1 phase at 3 uM measured at 0 hrs by PI staining based flow cytometry analysis (reference value: 53.4 +/- 4.8 %); format: functional
HCT-116 [23] = assay: Induction of cell cycle arrest in human HCT-116 cells assessed as S phase at 0.75 uM incubated for 36 hrs by PI staining based flow cytometry analysis (reference value: 7.9 +/- 3.7 %); format: functional
NCI-H460 [24] = assay: Induction of cell cycle arrest in human NCI-H460 cells assessed as S phase at 0.75 uM incubated for 24 hrs by PI staining based flow cytometry analysis (reference value: 11.7 +/- 6.1 %); format: functional
NCI-H460 [25] = assay: Induction of cell cycle arrest in human NCI-H460 cells assessed as G1 phase at 0.75 uM incubated for 36 hrs by PI staining based flow cytometry analysis (reference value: 57.9 +/- 3.6 %); format: functional
HCT-116 [26] = assay: Induction of cell cycle arrest in human HCT-116 cells assessed as G1 phase at 0.375 uM incubated for 12 hrs by PI staining based flow cytometry analysis (reference value: 53.6 +/- 4.5 %); format: functional
NCI-H460 [27] = assay: Induction of cell cycle arrest in human NCI-H460 cells assessed as G2/M phase at 3 uM incubated for 12 hrs by PI staining based flow cytometry analysis (reference value: 22.9 +/- 6.8 %); format: functional
HCT-116 [28] = assay: Induction of cell cycle arrest in human HCT-116 cells assessed as S phase at 1.5 uM measured at 0 hrs by PI staining based flow cytometry analysis (reference value: 12.4 +/- 6.2 %); format: functional

With `OCc1cn2c3ccccc3c3ccccc3c2c1CO` the Activity (HCT-116 [1]) was 46.7%, the Activity (NCI-H460 [2]) was 14.2% and the Activity (NCI-H460 [3]) was 54%. For the same molecule, the IC50 (CCRF-CEM) was 370 nM, the Activity (NCI-H460 [4]) was 30% and the Activity (NCI-H460 [5]) was 13.7%. For the same molecule, the Activity (NCI-H460 [6]) was 3.3%, the Activity (NCI-H460 [7]) was 10.8% and the Activity (NCI-H460 [8]) was 23.9%. It also gave an IC50 (NCI-H1650) of 3730 nM, an Activity (HCT-116 [9]) of 53.6% and an Activity (NCI-H460 [10]) of 3.5%. For the same molecule, the inhibition in vivo at 30 mg/kg (HCT-116 [11]) was 72%, the Activity (NCI-H460 [12]) was 2.5% and the viability at 1.5 µM (NCI-H460 [13]) was 82.2%. The Activity (NCI-H460 [14]) was 53%, the inhibition in vivo at 30 mg/kg (NCI-H460 [15]) was 66% and the Activity (HCT-116 [16]) was 59.3%. For the same molecule, the Activity (NCI-H460 [17]) was 25.4%, the Activity [18] was “Non-Toxic” and the Activity (NCI-H460 [19]) was 1.6%. It also gave an Activity (NCI-H460 [20]) of 24.2%, an Activity (NCI-H460 [21]) of 16.3% and an Activity (NCI-H460 [22]) of 52.1%. For the same molecule, the Activity (HCT-116 [23]) was 5.1%, the Activity (NCI-H460 [24]) was 11% and the Activity (NCI-H460 [25]) was 67.8%. The Activity (HCT-116 [26]) was 51.6%, the Activity (NCI-H460 [27]) was 22.8% and the Activity (HCT-116 [28]) was 12.6%.
